Laboratory results as given in ChEMBL document CHEMBL6134770, “Miniaturized click chemistry and direct screening facilitate the discovery of triazole piperazine SARS-CoV-2 Mpro inhibitors with improved metabolic stability” (RSC Med Chem, 2025).
The source made the active and inactive calls. No rule for the calls is given here.

Legend:
[1] = Inhibition of SARS-CoV-2 Main protease using MCA-AVLQSGFR-Lys(Dnp)-Lys-NH2 as substrate preincubated for 10 mins followed by substrate addition and measured after 10 mins by FRET assay; design: species or system Severe acute respiratory syndrome coronavirus 2
How it was run: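 Mpro (1.5 μM stock) was preincubated with purified compound for 10 min at 37 °C in Tris–HCl/NaCl, pH 7.3. FRET substrate was then added and fluorescence (ex 320/em 405) followed for 10 min. Inhibition was calculated from initial 60 s slopes versus control and blank wells. Compounds were tested at 0.1, 0.5, 1, 5 and 10 μM in three independent experiments, and IC50 was fitted.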

[2] = tested on: Severe acute respiratory syndrome coronavirus 2; test: Inhibition of SARS-CoV-2 Main protease using MCA-AVLQSGFR-Lys(Dnp)-Lys-NH2 as substrate at 5 uM preincubated for 10 mins followed by substrate addition and measured after 10 mins by FRET assay relative to control; details: time 20.0 min
SARS-CoV-2 [3] = test: Antiviral activity against SARS-CoV-2 infected in African green monkey Vero E6 cells pre-infected with cells for 1 hr followed by compound treatment and measured after 25 to 26 hrs by ELISPOT assay; format: functional, organism-based; details: Severe acute respiratory syndrome coronavirus 2, Vero C1008
[4] = Cytotoxicity against African green monkey Vero E6 cells assessed as cell viability measured for 26 hrs by MTS assay; format: toxicity, cell-based, Vero C1008; details: chlorocebus sabaeus
How it was run: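 Vero E6 cells were seeded at 1.7 × 10^4 per well in DMEM/10% FBS for 24 h. They were then exposed to compound in DMEM/5% FBS (final 1% DMSO) for 26 h at 37 °C, 5% CO2. MTS/PMS was added for 4 h and A490 read, minus media blank, normalised to DMSO wells. CC50 was fitted by four-parameter model with bottom fixed at zero, from ≥3 replicates.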

[5] = Metabolic stability in rat liver microsome assessed as parent compound remaining measured at 30 mins in presence of NADPH by LC-MS/MS analysis; format: ADME; details: liver microsomes, read-out: Stability
How it was run: (§1)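 Microsomes (0.5 mg/mL) and 1 μM compound (final) in 100 mM phosphate buffer were prewarmed 5 min at 37 °C. Reactions were started with NADPH-regenerating solution; a no-NADPH control was run. Samples at 0, 5, 15, 30 and 60 min were quenched with cold MeOH:acetonitrile 1:1 containing labetalol/tolbutamide internal standards. Percent remaining is mean of n = 2. t1/2 came from the slope, and CLint was scaled with factor 1800.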

[6] = Metabolic stability in rat liver microsome assessed as parent compound remaining measured at 15 mins in presence of NADPH by LC-MS/MS analysis; format: ADME; details: liver microsomes, read-out: Stability; how it was run: as §1
[7] = Metabolic stability in rat liver microsome assessed as parent compound remaining measured at 60 mins in presence of NADPH by LC-MS/MS analysis; format: ADME; details: liver microsomes, read-out: Stability; how it was run: as §1
[8] = Metabolic stability in rat liver microsome assessed as half life measured up to 60 mins in presence of NADPH by LC-MS/MS analysis; format: ADME; details: liver microsomes; how it was run: as §1
[9] = Metabolic stability in rat liver microsome assessed as parent compound remaining measured immediately in presence of NADPH by LC-MS/MS analysis; format: ADME; details: liver microsomes, read-out: Stability; how it was run: as §1
[10] = Metabolic stability in rat liver microsome assessed as parent compound remaining measured at 5 mins in presence of NADPH by LC-MS/MS analysis; format: ADME; details: liver microsomes, read-out: Stability; how it was run: as §1
[11] = Metabolic stability in rat liver microsome assessed as intrinsic clearance measured up to 60 mins in presence of NADPH by LC-MS/MS analysis; format: ADME; details: liver microsomes; how it was run: as §1
SARS-CoV-2 [12] = test: Antiviral activity against SARS-CoV-2; format: functional, organism-based; details: Severe acute respiratory syndrome coronavirus 2
[13] = Drug degradation in rat liver microsome measured within 15 mins in presence of NADPH by LC-MS/MS analysis; format: ADME; details: liver microsomes, read-out: Drug degradation; how it was run: as §1

Row | Structure (SMILES) | IC50 [1] | inhibition [2] | EC50 (SARS-CoV-2 [3]) | CC50 at 26 h [4] | remaining at 0.5 h [5] | remaining at 0.25 h [6] | remaining at 1 h [7] | half-life [8] | remaining at 0 min [9] | remaining at 5 min [10] | CLint scaled [11] | EC50 (SARS-CoV-2 [12]) | metabolised at 0.25 h [13]
1 | O=C(c1cccnc1)N1CCN(c2ccc(Cl)c(Cl)c2)[C@H](c2cn(-c3ccc4c(c3)OCO4)nn2)C1 | 2230 nM | Active | 6320 nM | > 100000 nM |  |  |  |  |  |  |  |  | 
2 | O=C(c1cccnc1)N1CCN(c2ccc(Cl)c(Cl)c2)[C@H](c2cn(-c3ccc(CO)cc3)nn2)C1 | 1870 nM | Active | 6990 nM |  | 13.3% | 36.5% | 5.1% | 10.3 min | 100% | 70.7% | 242 mL/min/kg |  | 
3 | O=C(O)Cc1ccccc1Nc1c(Cl)cccc1Cl [DICLOFENAC] |  |  |  |  |  |  |  | 16.6 min |  |  | 150 mL/min/kg |  | 
4 | Cn1cnc(Cn2c(=O)[nH]/c(=N\c3cc4cn(C)nc4cc3Cl)n(Cc3cc(F)c(F)cc3F)c2=O)n1 |  |  |  |  |  |  |  |  |  |  |  | 110 nM | 
5 | O=C(NCc1cccs1)[C@@H]1CN(C(=O)c2cccnc2)CCN1c1ccc(Cl)c(Cl)c1 | 390 nM | Active | 1780 nM |  | 0% | 1.56% | 0% | 2.51 min | 100% | 22.7% | 994 mL/min/kg |  | 100%
